Laboratory results taken from ChEMBL document CHEMBL4138188, “Eurycomalactone Inhibits Expression of Endothelial Adhesion Molecules at a Post-Transcriptional Level” (J Nat Prod, 2017).
The source made the active and inactive calls. The calls are words filed in the database; no cut-off is given here.

Legend:
[1] = species: Homo sapiens; experiment: Inhibition of NF-kappaB in HUVECtert assessed as reduction in TNFalpha-induced ICAM-1 mRNA expression level at 10 uM pretreated for 30 mins followed by TNFalpha stimulation measured after 4 hrs by qRT-PCR analysis
Method in brief: (§1)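 HUVECtert (immortalised HUVEC, used to passage 15), 0.5 × 10^6 cells grown 48 h on gelatin-coated dishes. Preincubated 30 min with compound or 0.1% DMSO vehicle, then TNFα 10 ng/mL for 2 h (E-selectin) or 4 h (VCAM-1, ICAM-1). After RNA isolation and cDNA synthesis, mRNA was quantified by qRT-PCR using the 2−ΔΔCt method. Means ± SD, n = 3.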

[2] = species: Homo sapiens; experiment: Inhibition of NF-kappaB in HUVECtert assessed as reduction in TNFalpha-induced E-selectin mRNA expression level at 10 uM pretreated for 30 mins followed by TNFalpha stimulation measured after 2 hrs by qRT-PCR analysis; method in brief: as §1
[3] = species: Homo sapiens; experiment: Inhibition of NF-kappaB in HUVECtert assessed as reduction in TNFalpha-induced VCAM-1 mRNA expression level at 10 uM pretreated for 30 mins followed by TNFalpha stimulation measured after 4 hrs by qRT-PCR analysis; method in brief: as §1
[4] = species: Homo sapiens; experiment: Inhibition of de novo protein synthesis in HUVECtert at 1 to 35 uM after 30 mins by Click-iT OPP/Alexa fluor 488 picolyl azide reagent based flow cytometry; format: functional
Method in brief: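 HUVECtert (1 × 10^6 cells in tubes) exposed 30 min to agent (2 or 5 μM; cycloheximide 1−35 μM) or vehicle, then 20 μM OPP 30 min; fixed, permeabilised, Alexa 488 click-labelled in Tris buffer pH 7.4; FL-1 flow cytometry relative to control; n = 3, one-way ANOVA/Dunnett.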

[5] = species: Homo sapiens; experiment: Inhibition of NF-kappaB in HUVECtert assessed as reduction in TNFalpha-induced E-selectin mRNA expression level at 35 uM pretreated for 30 mins followed by TNFalpha stimulation measured after 2 hrs by qRT-PCR analysis
[6] = species: Homo sapiens; experiment: Inhibition of NF-kappaB in HUVECtert assessed as reduction in cyclin D1 mRNA expression level at 1 uM measured up to 240 mins by qRT-PCR analysis
Method in brief: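 HUVECtert incubated without TNFα with 2 μM agent, 1 μM cycloheximide or 0.1% DMSO for 0.5−4 h; cyclin D1 mRNA by qRT-PCR, 2−ΔΔCt analysis.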

[7] = species: Homo sapiens; experiment: Reduction in survivin level in HUVECtert at 1 uM by Western blot analysis; format: functional; details: TDE = time-dependent effect
Method in brief: (§2)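 HUVECtert treated with 1 μM cycloheximide, 2 μM agent, vehicle, or left untreated for a time course; cyclin D1 or survivin by Western blot, actin loading control; means ± SD of three blots, one-way ANOVA/Dunnett versus untreated.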

[8] = species: Homo sapiens; experiment: Inhibition of NF-kappaB in HUVECtert assessed as reduction in TNFalpha-induced VCAM-1 mRNA expression level at 35 uM pretreated for 30 mins followed by TNFalpha stimulation measured after 4 hrs by qRT-PCR analysis
[9] = species: Homo sapiens; experiment: Reduction in cyclin A level in HUVECtert at 1 uM after 8 hrs by Western blot analysis; format: functional
[10] = Inhibition of NF-kappaB in HUVECtert assessed as reduction in TNFalpha-induced VCAM-1 expression level pretreated for 30 mins followed by TNFalpha stimulation measured after 18 hrs by flow cytometry; set-up: species or system Homo sapiens
Method in brief: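 FITC-antibody surface staining, flow cytometry; expression relative to TNFα-stimulated control. Parthenolide 10 μM as positive control; means ± SD, n = 3, one-way ANOVA/Dunnett versus vehicle.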

[11] = species: Homo sapiens; experiment: Inhibition of de novo protein synthesis in HUVECtert at 1 to 35 uM after 30 mins by Click-iT OPP/Alexa fluor 488 picolyl azide reagent based confocal fluorescence microscopy; format: functional
Method in brief: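 Cells on gelatin coverslips (24 h) exposed 30 min to agent (2 or 5 μM; cycloheximide 1, 3.5, 35 μM) or 0.1% DMSO, then 20 μM OPP for 30 min; formaldehyde fixation, Triton permeabilisation, Alexa 488 picolyl azide click reaction 30 min, nuclear counterstain; confocal imaging at 10×, constant gain and exposure.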

[12] = species: Homo sapiens; experiment: Inhibition of NF-kappaB in HUVECtert assessed as reduction in TNFalpha-induced ICAM-1 mRNA expression level at 35 uM pretreated for 30 mins followed by TNFalpha stimulation measured after 4 hrs by qRT-PCR analysis
[13] = species: Homo sapiens; experiment: Reduction in cyclin D1 level in HUVECtert at 1 uM by Western blot analysis; format: functional; details: TDE = time-dependent effect; method in brief: as §2
[14] = species: Homo sapiens; experiment: Reduction in p53 level in HUVECtert at 1 uM after 8 hrs by Western blot analysis; format: functional

SMILES | inhibition [1] | inhibition [2] | inhibition [3] | inhibition [4] | inhibition [5] | inhibition [6] | Activity [7] | inhibition [8] | Activity [9] | IC50 [10] [nM] | inhibition [11] | inhibition [12] | Activity [13] | Activity [14]
C=C1C(=O)O[C@@H]2C3O[C@]3(C)CC/C=C(\C)CC[C@@H]12 (some centres undefined) | Active | Active | Active | – | – | – | – | – | – | – | – | – | – | –
C[C@@H]1C[C@@H]([C@H](O)CC2CC(=O)NC(=O)C2)C(=O)[C@@H](C)C1 [CYCLOHEXIMIDE] | – | – | – | Active | inactive | inactive | Tde | Active | inactive | 300 | Active | inactive | Tde | inactive
